Assay [1] has as its target T1, Glutathione S-transferase A1 (Homo sapiens, UniProt P08263).
T1 sequence (P08263 whole entry): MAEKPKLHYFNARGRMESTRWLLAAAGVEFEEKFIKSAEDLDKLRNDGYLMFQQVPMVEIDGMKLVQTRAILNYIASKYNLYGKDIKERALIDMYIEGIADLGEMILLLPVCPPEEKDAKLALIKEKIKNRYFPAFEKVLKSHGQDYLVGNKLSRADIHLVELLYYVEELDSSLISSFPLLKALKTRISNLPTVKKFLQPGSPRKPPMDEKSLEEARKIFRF
Briefly: Inhibition of GST A1-1.

In assay [2] the target is Glutathione S-transferase P (Homo sapiens, UniProt P09211). Briefly: Inhibition of GST P1-1.
Glutathione S-transferase P, sequence (P09211 whole entry): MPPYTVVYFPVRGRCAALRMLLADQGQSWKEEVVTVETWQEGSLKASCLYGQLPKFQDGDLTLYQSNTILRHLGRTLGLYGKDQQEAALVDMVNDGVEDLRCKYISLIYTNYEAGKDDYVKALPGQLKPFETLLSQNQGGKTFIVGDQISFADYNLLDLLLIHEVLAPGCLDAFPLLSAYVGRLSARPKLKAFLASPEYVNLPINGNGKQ
The species entered for another assay is Homo sapiens. Briefly: Selectivity for GST A1-1 over GST P1-1. The essentials: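 Ratio of IC50s from CDNB–GSH conjugation assays. Each E. coli-expressed, purified enzyme at 20 nM, GSH and CDNB at the respective K_M. Inhibitor diluted from DMSO stock into water, final DMSO <1%. Absorbance at 340 nm for 1 min, four-log concentration span, triplicate.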

In general, IC50 refers to the point on the concentration scale where inhibition reaches its midpoint. For `C=C(CC)C(=O)c1ccc(OCC(=O)NCCCC(=O)NCc2cccc(C(N)=O)c2)c(Cl)c1Cl`, the concentration for half-maximal inhibition (IC50) in assay [1] turned out to be 13.8 µM; in assay [2] it was 15 µM. Also, the Selectivity ratio in the assay filed under Homo sapiens worked out at 1.1.
In assay [1], `C=C(CC)C(=O)c1ccc(OCC(=O)NCc2cc(CNC(=O)COc3ccc(C(=O)C(=C)CC)c(Cl)c3Cl)cc(C(N)=O)c2)c(Cl)c1Cl` gave a concentration for half-maximal inhibition (IC50) of 0.0327 µM. In addition, the Selectivity ratio in the assay filed under Homo sapiens amounted to 30.
In turn, `C=C(CC)C(=O)c1ccc(OCC(=O)O)c(Cl)c1Cl` [ETHACRYNIC ACID] gave an IC50 in assay [1] of 5 µM.
Turning to `C=C(CC)C(=O)c1ccc(OCC(=O)NCC(=O)NCc2cc(CNC(=O)CNC(=O)COc3ccc(C(=O)C(=C)CC)c(Cl)c3Cl)cc(C(N)=O)c2)c(Cl)c1Cl`, the results for the IC50 in assay [1] and in assay [2] were 0.024 µM and 0.704 µM, respectively. Further, the Selectivity ratio in the assay filed under Homo sapiens is 29.

These data come from ChEMBL document CHEMBL1137426, “Bivalent inhibitors of glutathione S-transferase: the effect of spacer length on isozyme selectivity” (Bioorg Med Chem Lett, 2006).
